From ChEMBL document CHEMBL1133105, “Antimalarial, antitrypanosomal, and antileishmanial activities and cytotoxicity of bis(9-amino-6-chloro-2-methoxyacridines): influence of the linker” (J Med Chem, 2000) come the findings set out here.

By IC50 is commonly meant the concentration at which inhibition is half-maximal. A higher IC50 goes with a need for much substance.

The first assay deals with MRC5. The assay can be described thus: Cytotoxicity on MRC-5 cells at 3.13 uM. Type of assay: functional. The settings on record: Homo sapiens. The method, boiled down: (§1)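 MRC-5 human diploid embryonic lung cells seeded at 5 000/well, washed after 24 h, then given 2-fold drug dilutions (25, 12.5, 6.25, 3.13 µM) in RPMI + 5% FCS, final DMSO below 0.5%. Incubated 7 days at 37 °C, 5% CO2. MTT colorimetric read-out, scored as % reduction of absorbance at 540 nm versus untreated controls.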
The compound `COc1ccc2nc3cc(Cl)ccc3c(NCCCN(CCCNc3c4ccc(Cl)cc4nc4ccc(OC)cc34)C(=O)C(CN)NC(=O)OC(C)(C)C)c2c1` (stereo not drawn) showed a cytotoxicity at 3.13 µM of 0%.

In turn, `COc1ccc2nc3cc(Cl)ccc3c(NCCCN(CCCNc3c4ccc(Cl)cc4nc4ccc(OC)cc34)C(=O)C(C)NC(=O)OCC3c4ccccc4-c4ccccc43)c2c1` (stereo not drawn) came in with a cytotoxicity at 3.13 µM of 100%.

A further assay relates to Trypanosoma brucei. The assay can be described thus: Percentage of activity against Trypanosoma brucei at 1.56 uM. Type of assay: functional.
Conditions: not given
Summed up: (§2)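 Bloodstream-form T. brucei in HMI-9 medium, 10 000 parasites/well, exposed to 12.5, 6.25, 3.13 and 1.56 µM drug for 4 days. Read-out is % inhibition of parasite multiplication. Macrophage toxicity judged on mouse primary peritoneal macrophages.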
On to `COc1ccc2nc3cc(Cl)ccc3c(NCCCN(CCCNc3c4ccc(Cl)cc4nc4ccc(OC)cc34)C(=O)C(CN)NC(=O)OC(C)(C)C)c2c1` (stereo not drawn), for which the “Percent inhibition of parasite multiplication” value worked out at 99%.

For `COc1ccc2nc3cc(Cl)ccc3c(NCCCN(CCCNc3c4ccc(Cl)cc4nc4ccc(OC)cc34)C(=O)C(C)NC(=O)OCC3c4ccccc4-c4ccccc43)c2c1` (stereo not drawn), the “Percent inhibition of parasite multiplication” value amounted to 100%.

In a further assay the test system is Trypanosoma cruzi. The assay can be described thus: Percentage of activity against Trypanosoma cruzi at 1.56 uM. Type of assay: functional.
Conditions: not given
The method, boiled down: (§3)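 Mouse peritoneal macrophages, 30 000/well, infected after 24 h with about 100 000 T. cruzi trypomastigotes per well plus 2-fold drug dilutions (12.5–1.56 µM). Incubated 4 days at 37 °C, 5% CO2. Methanol-fixed, Giemsa-stained and scored microscopically as % reduction of total parasite load (free trypomastigotes plus intracellular amastigotes) versus untreated controls.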
Turning to `COc1ccc2nc3cc(Cl)ccc3c(NCCCN(CCCNc3c4ccc(Cl)cc4nc4ccc(OC)cc34)C(=O)C(CN)NC(=O)OC(C)(C)C)c2c1` (stereo not drawn), the Parasite load reduction turned out to be 0%.

`COc1ccc2nc3cc(Cl)ccc3c(NCCCN(CCCNc3c4ccc(Cl)cc4nc4ccc(OC)cc34)C(=O)C(C)NC(=O)OCC3c4ccccc4-c4ccccc43)c2c1` (stereo not drawn): the Parasite load reduction came out at 0%.

Another assay has as its system MRC5. Put plainly: Cytotoxicity on MRC-5 cells at 12.5 uM. The settings on record: Homo sapiens. It counts as functional. The method, boiled down: as §1
`COc1ccc2nc3cc(Cl)ccc3c(NCCCN(CCCNc3c4ccc(Cl)cc4nc4ccc(OC)cc34)C(=O)C(CN)NC(=O)OC(C)(C)C)c2c1` (stereo not drawn) showed a cytotoxicity at 12.5 µM of 37%.

Compound `COc1ccc2nc3cc(Cl)ccc3c(NCCCN(CCCNc3c4ccc(Cl)cc4nc4ccc(OC)cc34)C(=O)C(C)NC(=O)OCC3c4ccccc4-c4ccccc43)c2c1` (stereo not drawn) had a cytotoxicity at 12.5 µM of 100%.

In another assay the test system is Plasmodium falciparum. Put plainly: In vitro sensitivity for Plasmodium falciparum FcB1R.
Conditions: not given
Type of assay: functional, organism-based. Summed up: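 Asynchronous P. falciparum cultures in human erythrocytes (0.5% parasitemia, 1% haematocrit) exposed to serially diluted drug for 24 h at 37 °C. [3H]hypoxanthine (0.5 µCi/well) then added for a further 24 h. Uptake compared with drug-free controls on the same plate. IC50 taken from the concentration–response curve, averaged over independent experiments. DMSO ≤0.1%.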
Turning to `COc1ccc2nc3cc(Cl)ccc3c(NCCCN(CCCNc3c4ccc(Cl)cc4nc4ccc(OC)cc34)C(=O)C(CN)NC(=O)OC(C)(C)C)c2c1` (stereo not drawn), the IC50 amounted to 0.307 µM.

Consider `COc1ccc2nc3cc(Cl)ccc3c(NCCCN(CCCNc3c4ccc(Cl)cc4nc4ccc(OC)cc34)C(=O)C(C)NC(=O)OCC3c4ccccc4-c4ccccc43)c2c1` (stereo not drawn), for which the midpoint of inhibition, the IC50, lay at 0.232 µM.

In a further assay the test system is Trypanosoma brucei. Put plainly: Percentage of activity against Trypanosoma brucei at 12.5 uM. It counts as functional.
Conditions: not given
Summed up: as §2
For the compound `COc1ccc2nc3cc(Cl)ccc3c(NCCCN(CCCNc3c4ccc(Cl)cc4nc4ccc(OC)cc34)C(=O)C(C)NC(=O)OCC3c4ccccc4-c4ccccc43)c2c1` (stereo not drawn), the “Inhibition of parasite multiplication” value amounted to 100%.

A further assay has as its system Trypanosoma brucei. Put plainly: Percentage of activity against Trypanosoma brucei at 3.13 uM. Type of assay: functional.
Conditions: not given
The method, boiled down: as §2
`COc1ccc2nc3cc(Cl)ccc3c(NCCCN(CCCNc3c4ccc(Cl)cc4nc4ccc(OC)cc34)C(=O)C(CN)NC(=O)OC(C)(C)C)c2c1` (stereo not drawn) showed a Parasite growth inhibition of 100%.

Consider `COc1ccc2nc3cc(Cl)ccc3c(NCCCN(CCCNc3c4ccc(Cl)cc4nc4ccc(OC)cc34)C(=O)C(C)NC(=O)OCC3c4ccccc4-c4ccccc43)c2c1` (stereo not drawn), for which the Parasite growth inhibition was found to be 100%.

For another assay, the system named is Leishmania infantum. The assay can be described thus: Percentage of activity against Leishmania infantum at 1.56 uM. It counts as functional.
Conditions: not given
The method, boiled down: (§4)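 Starch-stimulated mouse peritoneal macrophages, 30 000/well, infected after 24 h with spleen-derived L. infantum amastigotes (10:1) together with 2-fold drug dilutions (12.5–1.56 µM). Incubated 7 days at 37 °C, 5% CO2. Wright-stained slides scored microscopically as % reduction of total parasite load or of infected macrophages. Uninfected treated cultures judged microscopically for macrophage toxicity.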
As for `COc1ccc2nc3cc(Cl)ccc3c(NCCCN(CCCNc3c4ccc(Cl)cc4nc4ccc(OC)cc34)C(=O)C(CN)NC(=O)OC(C)(C)C)c2c1` (stereo not drawn), the “Antileishmanial activity (% reduction of parasite load)” value is 0%.

As for `COc1ccc2nc3cc(Cl)ccc3c(NCCCN(CCCNc3c4ccc(Cl)cc4nc4ccc(OC)cc34)C(=O)C(C)NC(=O)OCC3c4ccccc4-c4ccccc43)c2c1` (stereo not drawn), the “Antileishmanial activity (% reduction of parasite load)” value is 0%.

The next assay concerns Trypanosoma cruzi. Put plainly: In Vitro evaluation for the percentage of activity towards Trypanosoma cruzi at 6.25 uM Concentration; Toxic upon mouse primary peritoneal macrophages. Type of assay: functional, organism-based.
Conditions: not given
Summed up: as §3
For `COc1ccc2nc3cc(Cl)ccc3c(NCCCN(CCCNc3c4ccc(Cl)cc4nc4ccc(OC)cc34)C(=O)C(CN)NC(=O)OC(C)(C)C)c2c1` (stereo not drawn), the Cytotoxicity result is “Toxic”.

On to `COc1ccc2nc3cc(Cl)ccc3c(NCCCN(CCCNc3c4ccc(Cl)cc4nc4ccc(OC)cc34)C(=O)C(C)NC(=O)OCC3c4ccccc4-c4ccccc43)c2c1` (stereo not drawn), for which the Cytotoxicity entry is “Toxic”.

The test system of the next assay is Leishmania infantum. The assay can be described thus: Percentage of activity against Leishmania infantum at 12.5 uM Concentration; Toxic upon mouse primary peritoneal macrophages. Type of assay: functional, organism-based.
Conditions: not given
The method, boiled down: as §4
Regarding `COc1ccc2nc3cc(Cl)ccc3c(NCCCN(CCCNc3c4ccc(Cl)cc4nc4ccc(OC)cc34)C(=O)C(CN)NC(=O)OC(C)(C)C)c2c1` (stereo not drawn), the Cytotoxicity entry is “Toxic”.

For `COc1ccc2nc3cc(Cl)ccc3c(NCCCN(CCCNc3c4ccc(Cl)cc4nc4ccc(OC)cc34)C(=O)C(C)NC(=O)OCC3c4ccccc4-c4ccccc43)c2c1` (stereo not drawn), the Cytotoxicity entry was “Toxic”.

In another assay the test system is MRC5. The assay can be described thus: Cytotoxicity on MRC-5 cells at 6.25 uM. Type of assay: functional. The settings on record: Homo sapiens. The method, boiled down:
as §1
Compound `COc1ccc2nc3cc(Cl)ccc3c(NCCCN(CCCNc3c4ccc(Cl)cc4nc4ccc(OC)cc34)C(=O)C(CN)NC(=O)OC(C)(C)C)c2c1` (stereo not drawn) registered a cytotoxicity at 6.25 µM of 0%.

Compound `COc1ccc2nc3cc(Cl)ccc3c(NCCCN(CCCNc3c4ccc(Cl)cc4nc4ccc(OC)cc34)C(=O)C(C)NC(=O)OCC3c4ccccc4-c4ccccc43)c2c1` (stereo not drawn) displayed a cytotoxicity at 6.25 µM of 100%.

For another assay, the system named is Trypanosoma cruzi. Put plainly: Percentage of activity against Trypanosoma cruzi at 12.5 uM; Toxic upon mouse primary peritoneal macrophages. Type of assay: functional, organism-based.
Conditions: not given
The method, boiled down: as §3
Take `COc1ccc2nc3cc(Cl)ccc3c(NCCCN(CCCNc3c4ccc(Cl)cc4nc4ccc(OC)cc34)C(=O)C(CN)NC(=O)OC(C)(C)C)c2c1` (stereo not drawn): the Cytotoxicity entry is “Toxic”.

Turning to `COc1ccc2nc3cc(Cl)ccc3c(NCCCN(CCCNc3c4ccc(Cl)cc4nc4ccc(OC)cc34)C(=O)C(C)NC(=O)OCC3c4ccccc4-c4ccccc43)c2c1` (stereo not drawn), the Cytotoxicity result is “Toxic”.

Another assay relates to Trypanosoma cruzi. The assay can be described thus: Percentage of activity against Trypanosoma cruzi at 3.13 uM.
Conditions: not given
Type of assay: functional. The method, boiled down: as §3
Regarding `COc1ccc2nc3cc(Cl)ccc3c(NCCCN(CCCNc3c4ccc(Cl)cc4nc4ccc(OC)cc34)C(=O)C(CN)NC(=O)OC(C)(C)C)c2c1` (stereo not drawn), the “Reduction of T. cruzi parasite load” value was 40%.

For the compound `COc1ccc2nc3cc(Cl)ccc3c(NCCCN(CCCNc3c4ccc(Cl)cc4nc4ccc(OC)cc34)C(=O)C(C)NC(=O)OCC3c4ccccc4-c4ccccc43)c2c1` (stereo not drawn), the “Reduction of T. cruzi parasite load” value worked out at 0%.

The next assay relates to MRC5. Put plainly: Cytotoxicity on MRC-5 cells at 25 uM. Type of assay: functional. The settings on record: Homo sapiens. The method, boiled down: as §1
`COc1ccc2nc3cc(Cl)ccc3c(NCCCN(CCCNc3c4ccc(Cl)cc4nc4ccc(OC)cc34)C(=O)C(CN)NC(=O)OC(C)(C)C)c2c1` (stereo not drawn) came in with a cytotoxicity at 25 µM of 39%.

`COc1ccc2nc3cc(Cl)ccc3c(NCCCN(CCCNc3c4ccc(Cl)cc4nc4ccc(OC)cc34)C(=O)C(C)NC(=O)OCC3c4ccccc4-c4ccccc43)c2c1` (stereo not drawn) gave a cytotoxicity at 25 µM of 100%.

The test system of the next assay is Trypanosoma brucei. The assay can be described thus: Percentage of activity against Trypanosoma brucei at 6.25 uM. Type of assay: functional.
Conditions: not given
The method, boiled down:
as §2
As to `COc1ccc2nc3cc(Cl)ccc3c(NCCCN(CCCNc3c4ccc(Cl)cc4nc4ccc(OC)cc34)C(=O)C(CN)NC(=O)OC(C)(C)C)c2c1` (stereo not drawn), the “Inhibition of parasite multiplication” value is 100%.

In the case of `COc1ccc2nc3cc(Cl)ccc3c(NCCCN(CCCNc3c4ccc(Cl)cc4nc4ccc(OC)cc34)C(=O)C(C)NC(=O)OCC3c4ccccc4-c4ccccc43)c2c1` (stereo not drawn), the “Inhibition of parasite multiplication” value was 100%.

The next assay concerns Leishmania infantum. Put plainly: Percentage of activity against Leishmania infantum at 6.25 uM; Toxic upon mouse primary peritoneal macrophages. Type of assay: functional, organism-based.
Conditions: not given
The method, boiled down: as §4
As for `COc1ccc2nc3cc(Cl)ccc3c(NCCCN(CCCNc3c4ccc(Cl)cc4nc4ccc(OC)cc34)C(=O)C(CN)NC(=O)OC(C)(C)C)c2c1` (stereo not drawn), the Cytotoxicity result is “Toxic”.

`COc1ccc2nc3cc(Cl)ccc3c(NCCCN(CCCNc3c4ccc(Cl)cc4nc4ccc(OC)cc34)C(=O)C(C)NC(=O)OCC3c4ccccc4-c4ccccc43)c2c1` (stereo not drawn): the Cytotoxicity result was “Toxic”.

A further assay concerns Leishmania infantum. Put plainly: Percentage of activity against Leishmania infantum at 3.13 uM.
Conditions: not given
Type of assay: functional. Summed up:
as §4
For the compound `COc1ccc2nc3cc(Cl)ccc3c(NCCCN(CCCNc3c4ccc(Cl)cc4nc4ccc(OC)cc34)C(=O)C(CN)NC(=O)OC(C)(C)C)c2c1` (stereo not drawn), the “Percent antileishmanial activity (reduction of parasite load)” value came to 0%.

As for `COc1ccc2nc3cc(Cl)ccc3c(NCCCN(CCCNc3c4ccc(Cl)cc4nc4ccc(OC)cc34)C(=O)C(C)NC(=O)OCC3c4ccccc4-c4ccccc43)c2c1` (stereo not drawn), the “Percent antileishmanial activity (reduction of parasite load)” value was determined as 40%.
